Usually inhibition stands for the relative decrease from the control value, in per cent.

Test [1] has as its target T1, 85/88 kDa calcium-independent phospholipase A2 (Homo sapiens) (UniProt O60733).
T1 sequence (whole entry): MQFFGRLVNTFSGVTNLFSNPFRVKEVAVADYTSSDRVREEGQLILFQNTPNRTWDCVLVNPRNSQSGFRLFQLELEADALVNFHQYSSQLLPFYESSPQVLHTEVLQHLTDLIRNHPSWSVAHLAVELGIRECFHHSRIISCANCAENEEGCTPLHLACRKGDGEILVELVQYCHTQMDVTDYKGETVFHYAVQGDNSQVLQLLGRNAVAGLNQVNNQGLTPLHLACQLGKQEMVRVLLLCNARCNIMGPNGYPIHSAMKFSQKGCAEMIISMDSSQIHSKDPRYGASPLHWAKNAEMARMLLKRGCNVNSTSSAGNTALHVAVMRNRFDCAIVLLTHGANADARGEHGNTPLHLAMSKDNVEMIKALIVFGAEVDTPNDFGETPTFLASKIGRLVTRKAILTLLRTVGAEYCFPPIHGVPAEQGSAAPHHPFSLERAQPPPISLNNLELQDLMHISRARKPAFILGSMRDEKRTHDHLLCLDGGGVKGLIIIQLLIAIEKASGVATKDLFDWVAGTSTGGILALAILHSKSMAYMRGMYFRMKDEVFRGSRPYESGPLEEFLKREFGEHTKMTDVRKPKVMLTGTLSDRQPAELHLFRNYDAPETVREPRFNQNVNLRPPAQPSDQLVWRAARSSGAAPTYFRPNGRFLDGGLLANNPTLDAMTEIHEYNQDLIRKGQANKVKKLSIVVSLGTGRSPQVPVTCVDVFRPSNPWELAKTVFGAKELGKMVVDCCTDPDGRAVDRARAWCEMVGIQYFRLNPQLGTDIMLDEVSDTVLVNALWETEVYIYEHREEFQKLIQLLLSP
Description: Inhibition of human group VIA iPLA2 using arachidonyl-1-14C PAPC by mixed micelles modified Dole assay. The method, boiled down:
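Run in the same micelle substrate (Triton X-100/PAPC/14C-PAPC) in 100 mM HEPES pH 7.5, 2 mM ATP and 4 mM DTT, on compounds showing over 95% inhibition in the screen. Percent inhibition plotted against log mole fraction; XI(50) and its error obtained by nonlinear regression.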

Test [2] has as its target T2, Phospholipase A2 group V (Homo sapiens) (UniProt P39877).
T2 sequence (whole entry): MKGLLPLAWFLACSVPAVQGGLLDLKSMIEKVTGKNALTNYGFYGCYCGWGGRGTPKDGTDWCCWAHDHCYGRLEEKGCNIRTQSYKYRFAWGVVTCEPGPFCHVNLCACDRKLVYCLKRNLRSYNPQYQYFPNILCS
Description: Inhibition of human group V sPLA2 at 0.091 mol fraction using arachidonyl-1-14C PAPC by mixed micelles modified Dole assay.

Test [3] concerns the target T3, Cytosolic phospholipase A2 (Homo sapiens) (UniProt P47712).
T3 sequence (whole entry): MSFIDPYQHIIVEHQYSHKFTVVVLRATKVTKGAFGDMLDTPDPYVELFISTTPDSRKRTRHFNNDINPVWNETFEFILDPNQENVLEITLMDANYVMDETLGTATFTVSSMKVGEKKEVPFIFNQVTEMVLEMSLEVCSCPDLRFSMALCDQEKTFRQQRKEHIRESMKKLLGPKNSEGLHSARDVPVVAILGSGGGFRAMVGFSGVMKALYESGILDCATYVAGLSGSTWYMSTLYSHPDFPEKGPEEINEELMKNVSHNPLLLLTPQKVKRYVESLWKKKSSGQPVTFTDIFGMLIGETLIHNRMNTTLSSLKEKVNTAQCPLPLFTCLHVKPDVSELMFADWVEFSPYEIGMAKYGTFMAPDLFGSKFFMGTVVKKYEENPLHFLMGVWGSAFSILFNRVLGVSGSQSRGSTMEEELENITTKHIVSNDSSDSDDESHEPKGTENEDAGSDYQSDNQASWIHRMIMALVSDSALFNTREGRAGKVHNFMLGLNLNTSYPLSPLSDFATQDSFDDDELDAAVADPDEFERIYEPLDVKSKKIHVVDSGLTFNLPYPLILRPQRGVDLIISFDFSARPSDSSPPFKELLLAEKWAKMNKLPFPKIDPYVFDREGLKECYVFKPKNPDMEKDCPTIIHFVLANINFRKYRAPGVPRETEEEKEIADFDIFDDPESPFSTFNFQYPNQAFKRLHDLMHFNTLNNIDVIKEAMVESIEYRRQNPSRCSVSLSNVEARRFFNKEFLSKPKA
Nature of the test: Inhibition of human group IVA cPLA2 at 0.091 mol fraction using arachidonyl-1-14C PAPC by mixed micelles modified Dole assay. The method, boiled down:
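Buffer: 100 mM HEPES pH 7.5 with 90 μM CaCl2, 2 mM DTT and 0.1 mg/ml BSA. Inhibitor screened at 0.091 mole fraction, added from a 5 mM DMSO stock; percent inhibition recorded.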

In test [4] the target is T1, 85/88 kDa calcium-independent phospholipase A2 (Homo sapiens). Description: Inhibition of human group VIA iPLA2 at 0.091 mol fraction using arachidonyl-1-14C PAPC by mixed micelles modified Dole assay. The method, boiled down:
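Substrate micelles: 400 μM Triton X-100, 98.3 μM PAPC, 1.7 μM arachidonyl-1-14C PAPC. Buffer: 100 mM HEPES pH 7.5, 2 mM ATP, 4 mM DTT. Inhibitor tested at 0.091 mole fraction from a 5 mM DMSO stock; percent inhibition determined.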

As for `COc1ccc(CCSCC(=O)c2noc(C(C)(C)C)n2)cc1`, in test [1], the XI50 turned out to be 0.0057. Besides, the inhibition was determined as 38% in test [2], 70% in test [3] and 98% in test [4].

Regarding `COc1ccc(CCSCC(=O)C(F)(F)F)cc1`, in test [1], the XI50 is 9e-05. Moreover, the figures for the inhibition in test [2], in test [3] and in test [4] were below 25%, 60% and 96%, respectively.

In the case of `O=C(CSCCc1ccccc1)C(F)(F)C(F)(F)F`, in test [1], the XI50 worked out at 0.00015. Moreover, the inhibition in test [2] is below 25%; in test [3], below 25%; in test [4] it was 99%.

As for `COc1ccc(CCCCC(=O)c2noc(C(C)(C)C)n2)cc1`, the inhibition in test [2] was found to be 35%; in test [3], 52%; in test [4], 64%.

Regarding `O=C(CSCCc1ccc2ccccc2c1)C(F)(F)F`, in test [1], the XI50 was 0.0002. Moreover, the inhibition turned out to be 32% in test [2], 88% in test [3] and 99% in test [4].

As for `COc1ccc(CCSCC(=O)C(F)(F)C(F)(F)F)cc1`, the XI50 in test [1] came to 0.00012. Moreover, the inhibition in test [2] is 28%; in test [3] it was 61%; in test [4], 100%.

These data come from ChEMBL document CHEMBL3817820, “Development of Potent and Selective Inhibitors for Group VIA Calcium-Independent Phospholipase A2 Guided by Molecular Dynamics and Structure-Activity Relationships” (J Med Chem, 2016).
